# Laboratory results published in ChEMBL document CHEMBL3860043, “Non-Acidic Free Fatty Acid Receptor 4 Agonists with Antidiabetic Activity” (J Med Chem, 2016).
# pEC50, pIC50: −log10 of the molar value.
# Legend:
# [1] = molecular target: T1, Free fatty acid receptor 1 (Homo sapiens, UniProt O14842); assay: Antagonist activity against human FFA1 expressed in human Flp-In T-REx293 cells assessed as as reduction in TUG424-induced response by Fura2-AM dye based calcium mobilization assay; assay type: functional, cell-based
# T1 sequence (O14842 whole entry): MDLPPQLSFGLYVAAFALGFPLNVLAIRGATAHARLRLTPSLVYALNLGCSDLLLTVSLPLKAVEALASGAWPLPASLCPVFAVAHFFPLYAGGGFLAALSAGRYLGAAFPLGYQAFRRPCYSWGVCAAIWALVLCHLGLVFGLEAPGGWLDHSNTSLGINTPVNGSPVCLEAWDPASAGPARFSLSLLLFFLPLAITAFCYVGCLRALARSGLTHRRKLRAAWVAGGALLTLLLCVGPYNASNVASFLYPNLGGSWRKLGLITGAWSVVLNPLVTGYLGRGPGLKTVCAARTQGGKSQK
# Outline: (§1)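 Flp-In T-REx 293 cells with inducible human FFA1, seeded at 50000 cells/well and induced with 100 ng/ml doxycycline after 3-4 h adherence. Next day loaded with Fura2-AM for 45 min, washed, then preincubated 15 min in HBSS with test ligand before 300 nM agonist challenge. Fura2 340:380 ratio change read at 510 nm emission. Inhibition expressed as % reduction of the agonist response.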
# [2] = molecular target: T1, Free fatty acid receptor 1; assay: Antagonist activity against human FFA1 expressed in human Flp-In T-REx293 cells assessed as as reduction in 300 nM TUG424-induced response by Fura2-AM dye based calcium mobilization assay relative to untreated control; assay type: functional, cell-based; outline: as §1
# [3] = molecular target: T2, Free fatty acid receptor 4 (Homo sapiens) (UniProt Q5NUL3); assay: Agonist activity at C-terminal YFP-tagged human FFA4 expressed in HEK293 cells in presence of coelentrazine h by BRET based beta-arrestin-2 interaction assay relative to 100 uM […]; assay type: cell-based
# T2 sequence (whole entry): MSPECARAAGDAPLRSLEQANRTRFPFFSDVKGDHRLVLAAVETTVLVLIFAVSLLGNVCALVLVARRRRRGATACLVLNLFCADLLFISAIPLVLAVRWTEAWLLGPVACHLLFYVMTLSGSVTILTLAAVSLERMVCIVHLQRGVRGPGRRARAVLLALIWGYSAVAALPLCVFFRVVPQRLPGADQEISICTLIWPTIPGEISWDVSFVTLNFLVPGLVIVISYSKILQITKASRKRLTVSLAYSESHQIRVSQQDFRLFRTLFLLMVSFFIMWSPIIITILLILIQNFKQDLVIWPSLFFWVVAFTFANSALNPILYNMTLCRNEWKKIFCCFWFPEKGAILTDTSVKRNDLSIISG
# Outline: (§2)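 HEK293 cells co-transfected with C-terminal eYFP-fused human FFA4 and β-arrestin-2–Renilla luciferase; plated 24 h post-transfection, used 24 h later. After an HBSS wash, coelenterazine h (2.5 µM) for 15 min, with ligands present for the final 5 min, 37 °C. BRET taken as the 535/475 nm emission ratio. Efficacy relative to 100 µM reference agonist. Three-parameter sigmoidal fits; mean ± S.E. of 2-4 independent experiments.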
# [4] = molecular target: T3, Free fatty acid receptor 4 (Homo sapiens, UniProt Q5NUL3); assay: Agonist activity at C-terminal YFP-tagged human FFA4 expressed in HEK293 cells in presence of coelentrazine h by BRET based beta-arrestin-2 interaction assay; assay type: cell-based; settings: for EC50: read-out: pEC50 (converted); outline: as §2
# T3 sequence (Q5NUL3 whole entry): T2 sequence (whole entry)
# [5] = molecular target: T2, Free fatty acid receptor 4 (Homo sapiens); assay: Agonist activity at human FFA4 expressed in human Flp-In T-REx293 cells by Fura2-AM dye based calcium mobilization assay relative to 100 uM […]; assay type: functional, cell-based
# Outline: (§3)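 Flp-In T-REx 293 cells with doxycycline-inducible human FFA4 seeded at 50000 cells/well and induced overnight with 100 ng/ml doxycycline. Loaded with Fura2-AM for 45 min, washed three times in HBSS, equilibrated 15 min, then ligand added. Emission at 510 nm with 340/380 nm excitation; response is the change in 340:380 ratio. Efficacy relative to 100 µM reference agonist; 2-4 independent experiments, sigmoidal fits.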
# [6] = molecular target: T3, Free fatty acid receptor 4; assay: Agonist activity at human FFA4 expressed in human Flp-In T-REx293 cells by Fura2-AM dye based calcium mobilization assay; assay type: functional, cell-based; outline: as §3
# [7] = molecular target: T1, Free fatty acid receptor 1; assay: Antagonist activity against human FFA1 expressed in human Flp-In T-REx293 cells assessed as as reduction in TUG770-induced response by Fura2-AM dye based calcium mobilization assay; assay type: functional, cell-based
# Outline: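 Antagonism measured in FFA1 Ca2+ mobilization with 20 nM TUG-770 as the stimulating agonist. Test ligand preincubated 15 min in HBSS before agonist addition. Read-out is the change in Fura2 340:380 ratio at 510 nm emission.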
# [8] = Solubility in FaSSIF solution; assay type: physicochemical
# [9] = molecular target: T4, Free fatty acid receptor 4 (Mus musculus, UniProt Q7TMA4); assay: Agonist activity mouse FFA4 by Gq-dependent calcium mobilization assay; assay type: functional
# T4 sequence (Q7TMA4 whole entry): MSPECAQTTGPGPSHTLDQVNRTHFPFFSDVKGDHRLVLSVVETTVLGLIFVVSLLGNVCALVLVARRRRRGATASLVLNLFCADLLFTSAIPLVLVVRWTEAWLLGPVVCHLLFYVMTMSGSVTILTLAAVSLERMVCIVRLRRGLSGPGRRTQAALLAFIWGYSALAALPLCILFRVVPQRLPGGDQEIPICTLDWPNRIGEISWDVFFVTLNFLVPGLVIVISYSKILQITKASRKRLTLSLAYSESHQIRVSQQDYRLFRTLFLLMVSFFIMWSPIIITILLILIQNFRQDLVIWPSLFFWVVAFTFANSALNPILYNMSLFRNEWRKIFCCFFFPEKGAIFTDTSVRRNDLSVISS
# [10] = Solubility in PBS buffer; assay type: physicochemical
pIC50 [1],Imax [2] [%],Emax [3] [%],EC50 [4] [µM],Emax [5] [%],pEC50 [6],pIC50 [7],solubility [8] [µM],pEC50 [9],pEC50 ([4]; read-out: EC50),solubility [10] [µM],SMILES
4.35,71,42,2.69,–,–,–,–,–,–,–,Cc1ccccc1Oc1cc(F)cc(N2Cc3ccccc3S2(=O)=O)c1
5.61,36,–,> 100,–,–,–,–,–,–,–,O=S1(=O)c2ccccc2CN1c1cc(F)cc(OCc2ccccc2)c1
–,–,82,0.49,–,–,–,–,–,–,–,COc1ccc(S(=O)(=O)Nc2c(C)cc(C)cc2C)cc1
–,–,45,5.01,–,–,–,–,–,–,–,O=C1c2ccccc2C(=O)N1c1cc(F)cc(Oc2cccnc2)c1
< 4.00,–,76,16.2,–,–,–,–,–,–,–,N#Cc1ccccc1Oc1cc(F)cc(N2Cc3ccccc3S2(=O)=O)c1
< 4.00,–,97,1.26,120,5.77,–,–,–,–,–,O=S1(=O)c2ccccc2CN1c1cc(F)cc(Oc2ccncc2)c1
5.54,52,91,0.437,38,5.96,–,–,–,–,–,Cc1ccc(Oc2cc(F)cc(N3Cc4ccccc4S3(=O)=O)c2)cc1
4.97,57,–,–,–,–,–,–,–,–,–,CN(c1ccc(Oc2ccccc2)cc1)S(=O)(=O)c1ccc(F)cc1
4.70,44,57,5.25,–,–,–,–,–,–,–,N#CCc1cccc(Oc2cc(F)cc(N3Cc4ccccc4S3(=O)=O)c2)c1
–,–,113,0.138,78,7.41,< 4.00,0.9,7.14,7.40,0.1,O=S1(=O)c2ccccc2CN1c1cc(Cl)cc(Oc2ccccn2)c1
4.89,95,52,3.55,–,–,–,–,–,–,–,O=S(=O)(Nc1ccc(Oc2ccccc2)cc1)c1ccc(F)cc1
